Data set [1] is described as follows: Terminal half life in rat at 3 mg/kg, iv by LC-MS/MS analysis. As to conditions: in vivo, read-out: beta t1/2 (converted). The class given is ADME, organism-based. An outline of the steps:
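Rats were dosed IV as a solution in 75% PEG300:25% D5W, or orally as a suspension in 0.5% methylcellulose, 0.5% Tween80 and 99% water.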

Data set [2] has as its target T1, Bile acid receptor (Rattus norvegicus) (UniProt Q62735).
T1 sequence (whole entry): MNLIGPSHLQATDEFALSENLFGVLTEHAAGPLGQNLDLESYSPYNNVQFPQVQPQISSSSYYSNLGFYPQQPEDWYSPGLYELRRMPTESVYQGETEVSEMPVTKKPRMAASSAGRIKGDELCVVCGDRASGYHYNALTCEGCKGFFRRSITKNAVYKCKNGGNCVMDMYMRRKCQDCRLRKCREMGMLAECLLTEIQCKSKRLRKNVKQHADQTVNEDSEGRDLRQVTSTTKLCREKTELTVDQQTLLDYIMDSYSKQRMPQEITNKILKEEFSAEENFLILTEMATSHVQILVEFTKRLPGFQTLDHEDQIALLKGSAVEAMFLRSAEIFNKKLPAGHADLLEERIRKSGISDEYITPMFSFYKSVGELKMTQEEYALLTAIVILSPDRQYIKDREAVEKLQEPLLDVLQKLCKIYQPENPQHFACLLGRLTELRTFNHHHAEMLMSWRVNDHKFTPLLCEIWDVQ
Description: Agonist activity at FXR in rat primary hepatocytes assessed as induction of SHP mRNA level after 24 hrs by qPCR analysis. In kind it is cell-based. (In general: Quantitative PCR measures a nucleic acid by following its amplification.)

The test system of data set [3] is Rattus norvegicus. The data set is described as follows: In vivo agonist activity at FXR in Sprague-Dawley rat assessed as downregulation of CYP8B1 mRNA level in liver at 0.003 mg/kg, po qd for 14 days measured 7 hrs post last dose on day 14 by qPCR analysis. In kind it is functional, organism-based.
The test system of data set [4] is Rattus norvegicus. Description: In vivo agonist activity at FXR in Sprague-Dawley rat assessed as downregulation of CYP8B1 mRNA level in liver at >0.03 mg/kg, po qd for 14 days measured 7 hrs post last dose on day 14 by qPCR analysis. The class given is functional, organism-based.
In data set [5] the test system is Rattus norvegicus. Description: In vivo agonist activity at FXR in po dosed Sprague-Dawley rat assessed as induction of SHP mRNA level in ileum administered once daily for 14 days measured 7 hrs post last dose on day 14 by qPCR analysis. In kind it is functional.
For data set [6], the system named is Rattus norvegicus. The data set is described as follows: In vivo agonist activity at FXR in Sprague-Dawley rat assessed as serum triglyceride level at 0.3 mg/kg, po administered once daily for 14 days measured 24 hrs post last dose. The class given is functional.
Data set [7] can be described thus: Drug uptake in Sprague-Dawley rat plasma at 0.3 mg/kg, po qd administered via gavage measured 1 hr post last dose on day 14 by LC-MS/MS analysis. The class given is ADME, organism-based.
A short description of data set [8]: Drug uptake in Sprague-Dawley rat liver at 0.1 mg/kg, po qd administered via gavage measured 7 hrs post last dose on day 14 by LC-MS/MS analysis. In kind it is ADME, organism-based. To be noted: read-out: Drug uptake. An outline of the steps:
(§1)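 Drug concentration in liver was quantified from tissue homogenates, so these are total levels. Unbound liver concentration was not determined.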

Data set [9] in a line: Drug uptake in Sprague-Dawley rat liver at 0.03 mg/kg, po qd administered via gavage measured 1 hr post last dose on day 14 by LC-MS/MS analysis. As to conditions: read-out: Drug uptake. In kind it is ADME, organism-based. The essentials: as §1
A short description of data set [10]: Drug uptake in Sprague-Dawley rat plasma at 0.01 mg/kg, po qd administered via gavage measured 7 hrs post last dose on day 14 by LC-MS/MS analysis. The class given is ADME, organism-based.
The test system of data set [11] is Rattus norvegicus. Description: Dose normalized AUC (0 to 24 hrs) in Sprague-Dawley rat at 1 mg/kg, po qd administered via gavage measured on day 11 by LC-MS/MS analysis. The class given is ADME, organism-based. As to conditions: in vivo.
The subject of data set [12] is Rattus norvegicus. The data set is described as follows: Dose normalized AUC (0 to 24 hrs) in Sprague-Dawley rat at 1 mg/kg, po qd administered via gavage measured on day 1 by LC-MS/MS analysis. The class given is ADME, organism-based. As to conditions: in vivo.
Data set [13] has as its system Rattus norvegicus. Description: Dose normalized AUC (0 to 24 hrs) in Sprague-Dawley rat at 0.3 mg/kg, po qd administered via gavage measured on day 1 by LC-MS/MS analysis. The class given is ADME, organism-based. As to conditions: in vivo.
The nature of data set [14]: AUC (0 to 24 hrs) in Sprague-Dawley rat at 0.03 mg/kg, po qd administered via gavage measured on day 1 by LC-MS/MS analysis. The class given is ADME, organism-based. To be noted: in vivo. Also on record: time < 24 hr, dose 0.03 mg/kg, route oral.
Data set [15] can be described thus: Clearance in mouse at 5 mg/kg, iv by LC-MS/MS analysis. The class given is ADME, organism-based. As to conditions: in vivo. An outline of the steps: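 Single IV dose given as a solution. Mouse received 5 mg/kg in 75% PEG300:25% D5W. Dog received 0.5 mg/kg in 20% PEG300, 5% solutol and 75% carbonate buffer pH = 8.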
The nature of data set [16]: Volume of distribution at steady state in mouse at 5 mg/kg, iv or 10 mg/kg, po administered via gavage by LC-MS/MS analysis. The class given is ADME, organism-based. To be noted: in vivo, read-out: Vdss. The essentials:
(§2)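 IV dosing used a solution in 75% PEG300:25% D5W for mouse and rat, and a solution in 20% PEG300, 5% solutol, 75% carbonate buffer pH 8 for dog. PO dosing used a suspension in 0.5% methylcellulose, 0.5% Tween80, 99% water for all three species.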

Data set [17] can be described thus: Volume of distribution at steady state in rat at 3 mg/kg, iv or 1 mg/kg, po administered via gavage by LC-MS/MS analysis. As to conditions: in vivo, read-out: Vdss. The class given is ADME, organism-based. The essentials:
as §2

Data set [18] in a line: Half life in dog at 0.5 mg/kg, iv by LC-MS/MS analysis. The class given is ADME, organism-based, Canis lupus familiaris. To be noted: in vivo. The essentials: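 Single IV dose given as a solution. Mouse and rat received it in 75% PEG300:25% D5W. Dog received it in 20% PEG300, 5% solutol and 75% carbonate buffer pH = 8. Plasma was sampled for PK parameters.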
A short description of data set [19]: Cmax in dog at 2 mg/kg, po administered via gavage by LC-MS/MS analysis. As to conditions: in vivo. The class given is ADME, organism-based, Canis lupus familiaris. Also on record: dose 2 mg/kg, route oral. An outline of the steps: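 Single oral dose given as a suspension in 0.5% methylcellulose, 0.5% Tween80 and 99% water. Doses were 10 mg/kg in mouse, 1 mg/kg in rat and 2 mg/kg in dog.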

Data set [20] in a line: Oral bioavailability in mouse at 10 mg/kg administered via gavage by LC-MS/MS analysis. The class given is ADME, organism-based. To be noted: in vivo. The essentials: as §2
A short description of data set [21]: Protein binding in mouse plasma at 5 mg/kg, iv or 10 mg/kg, po administered via gavage by LC-MS/MS analysis. The class given is ADME, organism-based. As to conditions: read-out: PPB.
The nature of data set [22]: Drug uptake in Sprague-Dawley rat plasma at 3 mg/kg, po qd administered via gavage measured 1 hr post last dose on day 14 by LC-MS/MS analysis. In kind it is ADME, organism-based.
The test system of data set [23] is Rattus norvegicus. The data set is described as follows: Drug metabolism in rat assessed as taurine conjugated metabolite formation at 3 mg/kg, iv or 1 mg/kg, po administered via gavage by LC-MS/MS analysis. The class given is ADME, organism-based. As to conditions: in vivo.
The subject of the next data set is Canis familiaris. Description: Drug metabolism in dog assessed as taurine conjugated metabolite formation at 0.5 mg/kg, iv or 2 mg/kg, po administered via gavage by LC-MS/MS analysis. To be noted: in vivo. In kind it is ADME, organism-based, Canis lupus familiaris. An outline of the steps:
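Plasma samples were taken from the dog PK studies. The IV solution was 20% PEG300, 5% solutol and 75% carbonate buffer pH = 8. The PO suspension was 0.5% methylcellulose, 0.5% Tween80 and 99% water. Samples were screened for taurine- and glycine-conjugated metabolites and for the acylglucuronide.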

The values that follow come from ChEMBL document CHEMBL4028903 (J Med Chem, 2017).

Calls of active or inactive are those of the source. The rule behind the calls is not given here.

For the compound `O=C(O)c1cc(F)c2nc(N3C4CCC3CC(OCc3c(-c5ccccc5OC(F)(F)F)noc3C3CC3)C4)sc2c1` (centres undefined), the half-life was 3.7 h in [1] and 7.4 h in [18]. For the same compound, the Activity entry in data set [2] was “Dose-dependent effect”; with Rattus norvegicus [6], 79%. The result in the data set on Rattus norvegicus [3] and in the data set on Rattus norvegicus [4] was Active. Further, the ED50 (usually the midpoint of the dose-response relation) with Rattus norvegicus [5] was 0.01 mg/kg. In addition, the concentration at 1 h in [7] turned out to be 6.84 nM; in data set [9] it was 11.9 nM; in [22] it was 62.6 nM. Further, the concentration at 7 h in data set [8] was found to be 45 nM; in data set [10], 0.31 nM. The AUC/dose in the data set with Rattus norvegicus [11] came to 562 nM·h; with Rattus norvegicus [12], 461 nM·h; in the data set with Rattus norvegicus [13], 390 nM·h. For the same compound, the AUC(0-t) (commonly exposure summed from dosing to a finite time, without extrapolation to infinity) at 24 h in data set [14] was 0.015 µM·h. In addition, the clearance (commonly the volume of plasma or blood freed of the substance per unit of time) in data set [15] was 5.3 mL/min/kg. The Vd in data set [16] amounted to 0.7 L/kg; in data set [17], 0.72 L/kg. The highest level in [19] (Cmax) was 332 nM. Moreover, the bioavailability (usually the share of a dose that reaches the circulation, judged against a reference dose that is usually intravenous) in data set [20] amounted to 9.2%. Further, the fraction unbound in [21] came out at 0.001. The Drug metabolism result in the data set with Rattus norvegicus [23] and in the data set on Canis familiaris was “Metabolite_Notdetected” each time.
